# An excerpt weighted towards active compounds, which were near 2.3% of everything screened.
# TWEAK Fn14 block: inhibitors of TWEAK-Fn14 interaction signaling; TWEAK-stimulated Fn14 reporter cells, luciferase luminescence, 8 h; inhibition, % at 10 µM; 360,000 compounds, 2% hits; AID 1159606; in the data active = inhibition above about 50%
# EWS-Fli block: blocks EWS/Fli oncoprotein-driven transcription; inhibition, % at 12.6 µM; 350,000 compounds, 0.67% hits; A673 NR0B1-luciferase reporter, viability-normalised;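 active = mean inhibition of at least 50% after viability correction, with every replicate also passing that limit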;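 note: firefly luciferase signal divided by Alamar Blue viability fluorescence both relative to DMSO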
# LGR2 inh: inhibitors of bursicon-induced Drosophila LGR2 receptor cAMP signaling. HEK293 LGR2, CRE-luciferase, bursicon-stimulated, 4 h. inhibition, % at 9.99 µM. 380,000 compounds, 0.35% hits;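 active = drop in luminescence signal, shown as inhibition above about 50% in the replicate tests, limit read from the data, passing the limit was not always enough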;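 note: agonist challenge used bursicon conditioned medium at about half maximal strength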
# TROY NFkB inh: blocks TROY-dependent signaling in reporter cells | Q293 LMP1-TROYcd NF-kB luciferase reporter, 4 h | inhibition, % at 10 µM | 360,000 compounds, 0.98% hits | AID 1347056;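 active = compounds whose plate-normalised and pattern-corrected inhibition of the luciferase reporter signal at the single screening dose is 50% or more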
# Xi reactivation: reactivates the inactive X chromosome in mouse fibroblasts. XiGFP mouse fibroblasts, % GFP-positive cells imaging, 3 d; cells co-treated with 5-aza-dC sensitizer; scaled so ellipticine positive control = 100%. AID 743238. 360,000 compounds, 0.055% hits. activation, % at 7.58 µM;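 active = mean normalized replicate activation at least 10% and every replicate at or above 10%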;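 note: 0% = median of on-plate neutral control wells and 100% = ellipticine 6 µM median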
#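 System: 68-5-11 XiGFP fibroblast line; Timing: 3 days compound exposure; Compound dosing: one concentration, pinned; Benchmarks: positive control ellipticine, 6 µM final; Buffer or medium: DMEM containing 5-aza-dC.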
# FN deposition inh: fibronectin deposition inhibition. AH1F fibroblasts, Alexa488-fibronectin deposition fluorescence, overnight. inhibition, % at 12.6 µM. 350,000 compounds, 0.086% hits. AID 743247;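 active = mean inhibition across replicates of 30% or more, regardless of how many single replicates reach that level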;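 note: positive control wells lacked labelled fibronectin entirely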
#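 Material – AH1F fibroblast monolayer, labelled fibronectin deposition · Reagent – labelled fibronectin 24 nM · Timing – 1 h adhesion, overnight exposure · Measured by – fluorescence at 485 nm excitation, 525 nm emission · Read-out – inhibition of fibronectin deposition signal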
# The depositor's hits bear a star; ? = inconclusive; / = no result given; ! = not confirmed by another sample.
SMILES,TWEAK Fn14 block,EWS-Fli block,LGR2 inh,TROY NFkB inh,Xi reactivation,FN deposition inh
COc1ccc(S(=O)(=O)Nc2cccc3c2O[C@@H](CN(C)S(=O)(=O)c2ccc(Cl)cc2)[C@H](C)CN([C@H](C)CO)C3=O)cc1,/,0.1,28.1,/,-1.0,/
CC[n+]1c(/C=C/N(C)c2ccccc2)n(-c2ccccc2)c2ccc(-c3nc4ccccc4s3)cc21,106.7*,/,/,63.8*,/,/
COc1ccc(CNS(=O)(=O)c2cc(Cl)ccc2N2CC[C@@H](O)C2)cc1,/,54.9*,-13.0,/,-0.1,13.8
Cn1nnnc1Sc1ncnc2scc(-c3ccc4c(c3)OCO4)c12,58.2*,7.1,?,13.4,0.1,25.7
COC(=O)C[C@@H]1CC[C@H]2[C@H](COc3ccc(NC(=O)Nc4cccc(C#N)c4)cc3C(=O)N2C)O1,/,33.6,11.3,/,0.0,1.7
Cc1ccc([C@H]2C[C@H](O)[C@@H](n3cc(-c4ccc(F)cc4)nn3)CN2Cc2cccs2)cc1,41.2,53.3*,8.4,19.2,-0.1,8.4
Cc1noc(C)c1NC(=O)N(C)C[C@H]1Oc2c(NS(=O)(=O)c3ccc(F)cc3)cccc2C(=O)N([C@H](C)CO)C[C@@H]1C,/,-19.7,-3.3,/,0.1,/
CCCNC(=O)Nc1ccc2c(c1)OC[C@@H](C)N(Cc1ccncc1)C[C@H](C)[C@H](OC)CN(C)C2=O,/,-12.8,-1.8,/,0.5,7.4
COc1cccc2c1C(=O)c1c(O)c3c(c(O)c1C2=O)C[C@@](O)(C(=O)CO)C[C@@H]3O[C@H]1C[C@H](N)[C@@H](O)[C@H](C)O1,88.5*,/,/,-3.3,/,/
COc1cc(C(=O)NC(=S)Nc2csc(-c3ccc(F)cc3)n2)cc(OC)c1OC,9.6,8.2,9.5,56.0*,0.0,-1.4
C[C@H]1CN([C@@H](C)CO)C(=O)c2ccccc2-c2ccccc2CO[C@@H]1CN(C)S(C)(=O)=O,/,/,/,/,-0.4,-17.7
Cc1cccc(S(=O)(=O)N2C[C@@H]3N[C@H](C2)C3c2ccc(-c3ccncc3)cc2)c1 (stereo partly specified),/,56.9*!,-1.0,/,0.0,8.0
Cc1ccc(S(=O)(=O)N(C)C[C@H]2Oc3ccc(NC(=O)C4CCCCC4)cc3C(=O)N([C@@H](C)CO)C[C@H]2C)cc1,/,11.4,-4.4,/,0.2,/
Cc1ccc(C(=O)Nc2ncc(C)s2)o1,27.9,/,-18.3,-53.8,/,4.4
Fc1ccc(CNC(=S)Nc2cccc(C(F)(F)F)c2)cc1,10.4,/,0.7,20.8,0.1,-12.3
O=C(NCC[C@@H]1CC[C@@H](NC(=O)c2ccc3c(c2)OCO3)[C@@H](CO)O1)Nc1cc(F)ccc1F,/,-1.5,0.4,/,-0.1,0.4
C[C@@H]1CCCCO[C@@H](CN(C)C(=O)Nc2ccc3c(c2)OCO3)[C@H](C)CN([C@@H](C)CO)C(=O)c2cc(NS(=O)(=O)c3ccc(F)cc3)ccc2O1,/,4.6,-2.8,/,0.1,-7.1
COc1ccc(Cl)c(-c2cc(C(=O)Nc3ccc(C)c(NS(C)(=O)=O)c3)[nH]n2)c1,17.6,-3.4,0.6,33.0,0.0,-10.9
Cc1ncc([N+](=O)[O-])n1Cc1cccc(F)c1,69.7*,10.9,13.0,18.9,0.2,-2.9
CC(C)Nc1ncnc2c1ncn2[C@H]1CN(Cc2ccc(-c3ccccc3)cc2)C[C@@H](CO)O1,18.2,10.1,-0.4,30.4,0.2,-9.3
Cc1ccc(S(=O)(=O)N2CC[C@@H]3[C@H]2c2cc(-c4cccc(C(=O)N(C)C)c4)ccc2N[C@@H]3CO)cc1,/,0.8,-1.1,/,0.0,12.7
Nc1ccc2ccc(O)cc2c1,31.3,-10.7,-35.3,30.1,-0.1,-4.9
O=C(CCN1CCCCC1)NCC[C@H]1CC[C@@H](NC(=O)C2CCC2)[C@@H](CO)O1,/,-4.1,-2.3,/,0.2,/
O=S(=O)(Nc1c(F)cccc1F)c1ccc(Cl)nc1,9.5,-1.8,-4.8,85.6*,0.2,-0.3
O=S(=O)(c1ccccc1)N1CCN(Cc2cccc(Cl)c2)CC1,78.6*,/,/,20.6,/,-2.8
COc1ccc2cc3c(N)nn(C(=O)c4ccccc4Cl)c3nc2c1,82.2*,18.6,28.3,49.6,0.1,1.4
CC(=O)c1ccc(NS(=O)(=O)c2cccc(C(=O)Nc3ccccc3C(=O)O)c2)cc1,81.7*,6.6,-10.7,12.9,0.0,-3.6
OCC1OC(n2cnc3c(NCCc4ccccc4)ncnc32)C(O)C1O (stereo unspecified),-42.6,-24.5,-38.5,-0.2,0.0,-4.1
CCC(=O)N[C@H]1CC[C@H](CC(=O)NCCN2CCCCC2)O[C@@H]1CO,/,0.1,2.2,/,0.1,1.0
